Active and inactive are the calls of the source. No cut-off for these calls is given here.
Key:
MCF7 [1] = test: Antiestrogenic activity in human ER-positive MCF7 cells assessed as inhibition of 17beta estradiol-induced cell proliferation at 1 to 20 uM after 48 hrs by MTT assay; assay type: functional, cell-based
Arabidopsis thaliana [2] = test: Estrogenic activity in transgenic Arabidopsis thaliana transfected with pER8:GUS plasmid assessed as beta-glucuronidase expression at 150 to 280 uM after 48 hrs using 4-methylumbelliferyl-beta-D-glucuronide by fluorometric assay; assay type: functional, organism-based
In short: (§1)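 Transgenic Arabidopsis pER8:GUS plants are incubated with or without test compound. GUS expression is quantified by fluorometric assay. 17β-Estradiol is the positive control, run over 0.01–100 μM.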

Arabidopsis thaliana [3] = test: Estrogenic activity in transgenic Arabidopsis thaliana transfected with pER8:GUS plasmid assessed as beta-glucuronidase expression at 500 uM after 48 hrs using 4-methylumbelliferyl-beta-D-glucuronide by fluorometric assay; assay type: functional, organism-based; in short: as §1
[4] = (§2) Cytotoxicity against human Hep3B cells after 3 days by MTT assay; assay type: functional, cell-based, Hep 3B2; settings: 72 h
MCF7 [5] = test: Estrogenic activity in human ER-positive MCF7 cells assessed as secreted alkaline phosphatase activity at 20 uM after 48 hrs by phospha-light reporter chemiluminescence assay; assay type: functional, cell-based
MCF7 [6] = test: Antiestrogenic activity in human ER-positive MCF7 cells assessed as inhibition of 17beta estradiol-induced secreted alkaline phosphatase activity at 1 to 20 uM after 48 hrs by phospha-light reporter chemiluminescence assay; assay type: functional, cell-based
MCF7 [7] = test: Cytotoxicity against human MCF7 cells after 3 days by MTT assay; assay type: functional, cell-based
MDA-MB-231 = test: Cytotoxicity against human MDA-MB-231 cells after 3 days by MTT assay; assay type: functional, cell-based
A549 = test: Cytotoxicity against human A549 cells after 3 days by MTT assay; assay type: functional, cell-based; settings: for IC50: A549, 72 h
Ca9-22 = test: Cytotoxicity against human Ca9-22 cells after 3 days by MTT assay; assay type: functional, cell-based; settings: for IC50: Ca9-22, 72 h
HepG2 = test: Cytotoxicity against human HepG2 cells after 3 days by MTT assay; assay type: functional, cell-based
MCF7 [8] = test: Estrogenic activity in human ER-positive MCF7 cells assessed as secreted alkaline phosphatase activity after 48 hrs by phospha-light reporter chemiluminescence assay; assay type: functional, cell-based
Hep 3B2 = test: as §2; assay type: functional, cell-based
Arabidopsis thaliana [9] = test: Estrogenic activity in transgenic Arabidopsis thaliana transfected with pER8:GUS plasmid assessed as beta-glucuronidase expression after 48 hrs using 4-methylumbelliferyl-beta-D-glucuronide by fluorometric assay; assay type: functional; in short: as §1
MCF7 [10] = test: Estrogenic activity in human ER-positive MCF7 cells assessed as secreted alkaline phosphatase activity at 0.01 nM after 48 hrs by phospha-light reporter chemiluminescence assay; assay type: functional, cell-based
MCF7 [11] = test: Antiestrogenic activity in human ER-positive MCF7 cells assessed as inhibition of 17beta estradiol-induced secreted alkaline phosphatase activity at 2 nM after 48 hrs by phospha-light reporter chemiluminescence assay; assay type: functional, cell-based
MCF7 [12] = test: Antiestrogenic activity in human ER-positive MCF7 cells assessed as inhibition of 17beta estradiol-induced secreted alkaline phosphatase activity at 20 nM after 48 hrs by phospha-light reporter chemiluminescence assay; assay type: functional, cell-based

Row | SMILES | Activity (Arabidopsis thaliana [2]) | Activity (Arabidopsis thaliana [3]) | IC50 [4] | Activity (MCF7 [5]) | Activity (MCF7 [7]) | Activity (MDA-MB-231) | Activity (HepG2) | Activity (A549) | Activity (Ca9-22) | Activity (Hep 3B2) | further results
1 | O=C1C=C2CC3(O)COc4cc(O)ccc4C3=C2C=C1O (configuration not stated) [BRAZILEIN] | inactive | Active | 12 µM | inactive | – | – | – | – | – | – | inhibition (MCF7 [1]): Active; inhibition (MCF7 [6]): Active
2 | O=C1c2ccc(O)cc2OC[C@@H]1O | inactive | Active | 47.2 µM | inactive | inactive | inactive | inactive | – | – | – | IC50 (A549): 80.7 µM; IC50 (Ca9-22): 62.2 µM
3 | Oc1ccc2c(c1)OC[C@]1(O)Cc3cc(O)c(O)cc3[C@H]21 [BRAZILIN] | inactive | Active | 15.9 µM | inactive | – | – | – | – | – | – | inhibition (MCF7 [1]): Active; inhibition (MCF7 [6]): Active
4 | O=c1c(-c2ccc(O)cc2)coc2cc(O)cc(O)c12 | – | – | – | – | – | – | – | – | – | – | Activity (MCF7 [8]): Dose-dependent effect; inhibition (MCF7 [6]): Active
5 | Oc1ccc(C[C@@]2(O)COc3cc(O)ccc3[C@@H]2O)cc1 | inactive | Active | – | – | inactive | inactive | inactive | inactive | inactive | inactive | –
6 | O=c1c(O)coc2cc(O)ccc12 | – | – | – | Active | inactive | inactive | inactive | inactive | inactive | inactive | MAC (Arabidopsis thaliana [9]): 8.8 µM
7 | O=C1c2ccc(O)cc2OC[C@]1(O)Cc1ccc(O)cc1 | – | – | – | Active | inactive | inactive | inactive | inactive | inactive | inactive | MAC (Arabidopsis thaliana [9]): 10.9 µM; Activity (MCF7 [8]): Dose-dependent effect
8 | COc1cccc2c1C(=O)c1c(O)c3c(c(O)c1C2=O)C[C@@](O)(C(=O)CO)C[C@@H]3O[C@H]1C[C@H](N)[C@H](O)[C@H](C)O1 [DOXORUBICIN] | – | – | 1.03 µM | – | – | – | – | – | – | – | –
9 | C[C@]12CC[C@@H]3c4ccc(O)cc4CC[C@H]3[C@@H]1CC[C@@H]2O | – | – | – | – | – | – | – | – | – | – | Activity (Arabidopsis thaliana [9]): Dose-dependent effect; Activity (MCF7 [10]): Active
10 | O=C1c2ccc(O)cc2OC[C@@H]1Cc1ccc(O)c(O)c1 | – | – | – | Active | inactive | inactive | inactive | inactive | inactive | inactive | MAC (Arabidopsis thaliana [9]): 2.7 µM; Activity (MCF7 [8]): Dose-dependent effect
11 | COc1cc(O)ccc1C(=O)/C=C/c1ccc(O)cc1 | – | – | 17.9 µM | Active | – | – | – | – | – | – | MAC (Arabidopsis thaliana [9]): 2.8 µM; IC50 (MCF7 [7]; MCF7, 72 h): 51.4 µM; IC50 (MDA-MB-231; MDA-MB-231, 72 h): 44.4 µM; IC50 (A549): 32.6 µM; IC50 (Ca9-22): 57.6 µM; IC50 (HepG2; HepG2, 72 h): 7.37 µM
12 | O=C(c1ccc(OCCN2CCCCC2)cc1)c1c(-c2ccc(O)cc2)sc2cc(O)ccc12 | – | – | – | – | – | – | – | – | – | – | inhibition (MCF7 [11]): Active
13 | CC/C(=C(\c1ccccc1)c1ccc(OCCN(C)C)cc1)c1ccccc1 | – | – | – | – | – | – | – | – | – | – | inhibition (MCF7 [12]): Active
14 | Oc1ccc(C[C@@]2(O)COc3cc(O)ccc3[C@H]2O)cc1 | inactive | Active | – | – | inactive | inactive | inactive | inactive | inactive | inactive | –
15 | CC1(C)O[C@H]2c3ccc(O)cc3OC[C@@]2(Cc2ccc(O)c(O)c2)O1 | inactive | Active | – | Active | inactive | inactive | inactive | inactive | inactive | inactive | –

— ChEMBL document CHEMBL1914413, “Using the pER8:GUS reporter system to screen for phytoestrogens from Caesalpinia sappan” (J Nat Prod, 2011)
